According to PMC4161282 (Bioconjugate chemistry, 2013):
Converted amounts (≈) assume the structure as drawn. “And” between values parts separate entries of the source, which are not always exact repeats. Identical values can stand only once.

Key:
[1] = Catalyst screening: oxime ligation of citral with aminooxy-dansyl 1; conditions: catalyst 25 mM; for kobs/kobs(aniline) / t1/2 / kobs: citral 50 µM; for kobs/kobs(aniline) / t1/2: 1 100 µM; for kobs: aminooxy-dansyl 1 100 µM, PB pH 7.0, rt; for catalytic efficiency compared with aniline: screening
[2] = Approximate solubility in phosphate buffer; conditions: for solubility: phosphate buffer, pH 7, aqueous buffer
[3] = Kinetic analysis of oxime ligation between 2-pentanone and aminooxy-dansyl 1; conditions: for kobs: 2-pentanone 5.0 mM, 1 150 µM; for kobs/kobs(aniline): vs 100 mM aniline
[4] = Effect of catalyst concentration on kobs, oxime ligation of citral with 1; conditions: citral 30 µM, 1 100 µM
[5] = molecular target: T1, aldehyde-CNTF 9 (Homo sapiens, UniProt P26441); test: Rate analysis of coupling between aldehyde-CNTF 9 and aminooxy 5; conditions: catalyst 80 mM, 9 50 µM, 5 600 µM, 5 min
T1 sequence (P26441 1-200): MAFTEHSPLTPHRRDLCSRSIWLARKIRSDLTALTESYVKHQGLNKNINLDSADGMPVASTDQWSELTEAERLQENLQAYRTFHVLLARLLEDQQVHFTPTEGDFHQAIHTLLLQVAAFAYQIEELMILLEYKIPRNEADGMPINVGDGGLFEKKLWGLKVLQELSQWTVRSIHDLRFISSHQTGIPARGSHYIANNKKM
In short: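 Run at rt and started by adding aldehyde-bearing CNTF (stock 60 µM in 50 mM Tris-HCl, pH 7.5). Aliquots were taken every 5 min into SDS loading buffer and flash-frozen in liquid nitrogen. Samples were heated at 98 °C for 4 min, then analysed by SDS-PAGE.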

[6] = system: DHFR^2 M174pAcF; test: PEGylation of ketone-containing protein with aminooxy-PEG 12; conditions: catalyst 100 mM, protein 7 µM, aminooxy-PEG 5 mM, pH 7, rt
[7] = molecular target: GFP-aldehyde 4a (Aequorea victoria, UniProt P42212); test: Kinetic analysis of protein labeling via oxime ligation; conditions: catalyst 100 mM, 4a 10 µM, 1 50 µM
[8] = molecular target: immobilized GFP (Aequorea victoria, UniProt P42212); test: Kinetic analysis of hydrazone-oxime exchange; conditions: catalyst 100 mM, aminooxy fluorophore 5 1 mM
[9] = molecular target: Aldehyde-GFP 4a (Aequorea victoria, UniProt P42212); test: Immobilization of aldehyde-GFP 4a from crude cell lysate onto hydrazide beads; conditions: catalyst 100 mM
[10] = phosphate buffer (0.1 M), pH 7.0, rt

Row | Structure (SMILES) | kobs/kobs(aniline) [1] | t1/2 [1] [min] | kobs [1] [M⁻¹ s⁻¹] | catalytic efficiency compared with aniline [1] | Approximate Solubility [2, 10] | kobs ([4]; catalyst 25 mM) [M⁻¹ s⁻¹] | kobs/[cat.] ([4]; catalyst 25 mM) [ms^−1 M^−2] | kobs ([4]; catalyst 35 mM) [M⁻¹ s⁻¹] | kobs/[cat.] ([4]; catalyst 35 mM) [ms^−1 M^−2] | kobs ([4]; catalyst 42 mM) [M⁻¹ s⁻¹] | kobs/[cat.] ([4]; catalyst 42 mM) [ms^−1 M^−2] | kobs/[cat.] ([4]; catalyst 50 mM) [ms^−1 M^−2] | other results
1 | Nc1ccc(N)cc1 [p-Phenylene-diamine, p-phenylenediamine] | 1.20 | 4.63 | 29.2 ± 0.7 | more efficient compared with aniline | very soluble (>1 M) |  |  |  |  |  |  |  | 
2 | Nc1ccccc1C(=O)O [o-Aminobenzoic acid, o-aminobenzoic acid] | 1.01 |  | 24.8 ± 0.8 | equal to or less efficient than aniline |  |  |  |  |  |  |  |  | solubility [2]: > 2000 mM
3 | Nc1cccc(N)c1 [m-Phenylene-diamine, m-phenylenediamine] |  |  |  |  |  | 38.7 ± 0.1 | 1.55 | 58.3 ± 0.3 | 1.66 | 65.6 ± 0.6 | 1.56 | 1.56 | kobs ([3]; catalyst 100 mM, listed as mPDA): 0.20 ± 0.0016 M⁻¹ s⁻¹; kobs/kobs(aniline) ([3]; catalyst 100 mM): 2.41; kobs ([3]; catalyst 300 mM): 0.36 ± 0.0042 M⁻¹ s⁻¹; kobs/kobs(aniline) ([3]; catalyst 300 mM): 4.45; kobs ([3]; catalyst 500 mM): 0.73 ± 0.0071 M⁻¹ s⁻¹; kobs/kobs(aniline) ([3]; catalyst 500 mM): 8.89; kobs ([3]; catalyst 700 mM): 1.17 ± 0.013 M⁻¹ s⁻¹; kobs/kobs(aniline) ([3]; catalyst 700 mM): 14.3; kobs ([3]; catalyst 900 mM): 1.69 ± 0.022 M⁻¹ s⁻¹; kobs/kobs(aniline) ([3]; catalyst 900 mM): 20.7; kobs ([4]; catalyst 50 mM, listed as mPDA): 78.2 ± 0.7 M⁻¹ s⁻¹; extent of protein labeling (Coomassie gel) [5]: almost all of the protein was labeled
4 | Nc1ccccc1N [o-Phenylene-diamine, o-phenylenediamine] | 0.74 | 7.47 | 18.1 ± 0.3 | equal to or less efficient than aniline | very soluble (>1 M) |  |  |  |  |  |  |  | 
5 | Nc1ccccc1 [Aniline, aniline, reference compound] |  |  | 24.4 ± 0.5 |  | 100 mM | 24.3 ± 0.2 | 0.97 | 33.5 ± 0.2 | 0.96 | 36.9 ± 0.3 | 0.88 | 0.97 | effect on PEGylation reaction rate [6]: did not have a significant effect on the reaction rate; extent of reaction (labeling) in about 90 s [7]: < 7%; kobs [7]: 10.3 M⁻¹ s⁻¹; kobs of immobilized protein release [8]: 0.0159 h⁻¹; solubility ([2]; Approximate Solubility, phosphate buffer (0.1 M), pH 7.0, rt): ~100 mM (≈ 9310 µg/mL); time to complete immobilization [9]: less than 45 min; kobs ([3]; catalyst 100 mM): 0.082 M⁻¹ s⁻¹ and 0.082 ± 0.0007 M⁻¹ s⁻¹; kobs ([4]; catalyst 50 mM): 48.6 ± 0.2 M⁻¹ s⁻¹; kobs ([4]; catalyst 50 mM, listed as aniline): 48.9 M⁻¹ s⁻¹ and 48.6 M⁻¹ s⁻¹
6 | Nc1cccc(O)c1 [m-Aminophenol, m-aminophenol] | 0.98 |  | 23.9 ± 0.5 |  |  |  |  |  |  |  |  |  | 
